Shown are actives, neighbours in structure and some others; about 7.2% of the full set was active somewhere.
BAP1 inh: human BAP1 deubiquitinase inhibition | Q92560 | recombinant BAP1, Ub-AMC hydrolysis fluorescence kinetic; stronger effect = lower value | calls only at 20 µM | 0.48% of 72,000 active;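 active = activity remaining at or below 50% of control, provided the compound also passes the data quality filters; inactive = the rest, including low values that fail the filters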;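 also: 100% = DMSO wells rate and 0% = substrate alone blank rate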
D1 mod: allosterically modulates the human D1 dopamine receptor. P21728. HEK293 D1, CRE-luciferase, dopamine EC30 potentiation; actives deviate in either direction. B-score at 10 µM. 5.9% of 58,000 active. AID 641;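 active = luminescence count or its row- and column-corrected plate score outside the 99.7% band of the plate's sample wells, on either side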
DAT uptake mod: modulates human dopamine transporter uptake under cocaine. 1.3% of 110,000 active. B-score at 10 µM. LLC-PK1 hDAT cells, [14C]-dopamine uptake with cocaine IC80; actives deviate in either direction. Q01959. AID 449768;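 active = Z score or B-score, a plate-position-corrected score, falls beyond the plate's 99.7% confidence bounds, in either direction; inactive = both scores lie inside the 99.7% bounds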;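 also: scored against the spread of the other compound wells on the same plate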
Target sequence (Q01959 whole entry, looked up): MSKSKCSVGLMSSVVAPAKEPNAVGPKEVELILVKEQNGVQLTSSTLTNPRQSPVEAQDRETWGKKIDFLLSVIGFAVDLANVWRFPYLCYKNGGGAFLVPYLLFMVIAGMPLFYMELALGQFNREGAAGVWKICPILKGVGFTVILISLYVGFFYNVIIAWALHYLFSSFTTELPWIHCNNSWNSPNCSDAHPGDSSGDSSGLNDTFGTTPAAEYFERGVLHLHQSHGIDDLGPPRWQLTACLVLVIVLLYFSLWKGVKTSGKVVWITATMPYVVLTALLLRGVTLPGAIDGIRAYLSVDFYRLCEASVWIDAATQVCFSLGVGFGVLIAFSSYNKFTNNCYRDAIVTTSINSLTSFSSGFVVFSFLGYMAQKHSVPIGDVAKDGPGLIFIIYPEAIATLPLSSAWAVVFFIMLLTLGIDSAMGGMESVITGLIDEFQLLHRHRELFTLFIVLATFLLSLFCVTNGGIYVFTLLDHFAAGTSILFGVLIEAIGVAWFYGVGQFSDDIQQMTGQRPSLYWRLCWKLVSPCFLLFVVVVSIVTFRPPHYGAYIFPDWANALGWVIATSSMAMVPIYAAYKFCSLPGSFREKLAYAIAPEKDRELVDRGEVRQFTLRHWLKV
M1 agonist: activates the M1 muscarinic receptor. CHO-M1 cells, Fluo-4 calcium fluorescence, agonist mode; stronger effect = higher value. B-score at 10 µM. 3% of 64,000 active;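 active = fluorescence rise, raw or as B-score row- and column-corrected plate score, outside the 99.7% band of its plate's samples, either direction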
M1 antagonist: M1 muscarinic receptor (rat) antagonism; P08482; CHO-M1 cells, Fluo-4 calcium, ACh EC80 antagonist mode; stronger effect = lower value; B-score at 10 µM; 3.4% of 64,000 active;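 active = calcium fluorescence response, raw or row-and-column corrected B-score, differing from the plate sample mean either way at a set confidence level, mostly lower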
HEK293 NFkB inh: lowers PMA/ionomycin-induced NF-kB signal in HEK293 cells; HEK-293 NF-kB luciferase reporter, luminescence; inhibition, % at 3 µM; AID 465; 0.21% of 62,000 active;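 active = inhibition above the mean of all tested compounds plus 3 SD, cut at about 40% in these data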;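 also: 0% = stimulated DMSO wells and 100% = 10 µM reference inhibitor 5653914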
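System: NF-kB luciferase reporter HEK-293 cells | Replication: Single test | Control set: DMSO vs reference inhibitor | Evaluation: % inhibition | Schedule: 1 h pretreatment, 16 h stimulation, 37 °C | Probe or stimulus: PMA with ionomycin | Compound dosing: One dose, 3 µM | Detection: Luciferase luminescence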
D1 PAM confirm: confirmation of human D1 dopamine receptor allosteric modulators; luminescence at 10 µM; 88% of 2,200 active; shares compounds with D1 mod; HEK293 D1 CRE-luciferase, dopamine EC30 potentiation; stronger effect = higher value; AID 642;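 active = luminescence in either of two replicates above the same-plate mean plus 3 SD of the low-dose dopamine control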
D1 ag no DA: activates D1 CRE-luciferase signal without dopamine present. shares compounds with D1 mod. HEK293 D1 CRE-luciferase, luminescence, no dopamine; stronger effect = higher value. luminescence at 10 µM. 0.8% of 1,900 active. AID 646; in the data active = luminescence above about 3900
Isoprot counter: alters isoproterenol CRE-luciferase response in HEK293 cells; shares compounds with D1 mod; HEK293 D1 CRE-luciferase, isoproterenol EC30 counter-screen; calls only at 10 µM; 63% of 2,200 active;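 active = luminescence in either replicate above plate mean of wells with a partly effective reference agonist dose plus 3 SD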;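 also: isoproterenol raises cAMP through native beta-adrenoceptor Gs so signal bypasses D1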
The depositor's hits bear a star; i = inactive; / = no result shown; + = active, no number.

SMILES	BAP1 inh	D1 mod	DAT uptake mod	M1 agonist	M1 antagonist	HEK293 NFkB inh	D1 PAM confirm	D1 ag no DA	Isoprot counter
CCc1nc2sc3ccccc3c(=O)c2c(=O)n1Cc1ccco1	i	3.4*	-7.3*	0.92	-0.28	2	12936*	1700	i
Nc1ncnc2c1ncn2CCOc1ccccc1	i	4.9*	-0.44	-0.54	-0.74	10	6344*	1408	i
O=C(COC(=O)CCc1c[nH]c(=O)[nH]1)Nc1ccccc1	i	0.034	0.6	-0.061	0.056	10	/	/	/
CCC(C)Nc1nc2c(c(=O)[nH]c(=O)n2C)n1Cc1cccc(C)c1 (centres undefined)	i	/	/	/	/	/	/	/	/
CCn1ncc(C2=NOC(C(=O)Nc3ccc4c(c3)OCO4)C2)c1C (centres undefined)	i	4.6*	0.54	0.2	0.46	7	7668*	1584	i
CCCn1c(=O)c(C(=O)NCc2cccnc2)c(O)c2ccccc21	i	8.4*	0.28	1.8	0.14	9	15012*	1692	+
O=C(CSc1nc2ccccc2s1)CSc1nc2ccccc2s1	/	/	-0.89	/	/	/	/	/	/
COc1ccc(C2NC(=S)NC(C)=C2C(=O)Nc2ccc(Cl)cc2)cc1OC (centres undefined)	i	/	/	/	/	/	/	/	/
CCOC(=O)c1ccc(NC(=O)N2CCN(c3ccccn3)CC2)cc1	i	0.65	2.7	0.82	0.0017	16	/	/	/
CCOCC(=O)Nc1nnc(Cc2ccc(OC)c(OC)c2)s1	i	7.8*	-0.66	1.6	-0.8	-2	12160*	/	+
Fc1ccc(-c2cc(C(F)(F)F)nc(-n3cncn3)n2)cc1	i	3.4*	-0.58	-1.2	0.016	20	8460*	1488	i
CC(NC(=O)c1ccccc1)C1CC2CCC1C2 (centres undefined)	i	/	/	/	/	/	/	/	/
N#CCSc1nnc(CNc2cccc(Cl)c2)o1	i	4*	-0.68	0.016	0.0063	22	4760	/	i
O=C1c2ccccc2NC(c2ccc(Br)cc2)N1c1ccc(Cl)cc1 (centres undefined)	i	/	/	/	/	/	/	/	/
Cc1cc(C(=O)O)c2ccccc2n1	/	/	-1.2	/	/	/	/	/	/
O=C(CC1SC(=NC2CCCCC2)NC1=O)Nc1ccccc1 (centres undefined)	i	2.6*	0.24	-0.54	0.71	16	6104*	1644	i
Nc1nonc1C(=O)OCC(=O)c1ccc(Br)cc1	i	/	/	/	/	/	/	/	/
O=C(CCSc1nnc2scc(-c3ccccc3)n12)NCc1ccc2c(c1)OCO2	i	7.3*	0.58	2.5	-0.62	6	11856*	1504	+
CCn1ccc(C(=O)Nc2ccc(N(C)C(C)=O)cc2)n1	i	2.4*	0.081	0.36	-0.17	10	5156	1532	i
CN1C(=S)SC(C)(C)C1/[N+]([O-])=C/c1cccnc1 (centres undefined)	i	7.5*	0.74	-0.47	0.007	1	5660	1560	i
COc1ccc(C(=O)Oc2cccnc2)cc1OC	i	8.6*	0.033	-1.8	-0.92	8	20932*	1664	+
CCOC(=O)C(CC)Sc1nc2c(c(=O)[nH]c(=O)n2C)n1C(C)C (centres undefined)	i	/	/	/	/	/	/	/	/
Nc1nonc1-n1nnc(C(=O)c2ccccc2)c1-c1ccccc1	i	4.3*	-0.4	0.79	-1.7	7	9084*	1920	i
CCS(=O)(=O)N(C)c1ccc([N+](=O)[O-])cc1	i	/	/	/	/	/	/	/	/
Clc1ccccc1-c1nn2c(-c3ccncc3)nnc2s1	i	4.9*	0.27	/	/	4	7940*	1776	i
SMILES	BAP1 inh	D1 mod	DAT uptake mod	M1 agonist	M1 antagonist	HEK293 NFkB inh	D1 PAM confirm	D1 ag no DA	Isoprot counter
Cc1ccc2nc(SCC(=O)c3ccc(Cl)cc3)[nH]c2c1	i	/	/	/	/	/	/	/	/
CCS(=O)(=O)n1nc(-c2ccc(Cl)cc2)nc1N	i	5*	0.042	0.4	-0.07	16	8932*	1784	+
c1ccc2c(c1)[nH]c1c(N3CCC4(CC3)OCCO4)ncnc12	i	0.46	0.13	1.4	-1.3	/	/	/	/
CCCCC(=O)Nc1cc2nn(-c3ccc(OC)cc3)nc2cc1C	/	0.15	-0.33	-0.5	0.11	-21	/	/	/
CCOC(=O)c1c(NC(=O)c2cccc(OC)c2)sc(C)c1C	i	/	/	/	/	/	/	/	/
CCOC(=O)c1c(C2COc3ccccc3O2)csc1N (centres undefined)	i	9.9*	0.47	0.76	0.29	14	11276*	1584	+
Cc1ccc(C(=O)Nc2nc(C34CC5CC(CC(C5)C3)C4)cs2)cc1	i	/	/	/	/	/	/	/	/
CCc1ccc(C2C(C(=O)OC)=C(C)NC3=C2C(=O)CCC3)cc1 (centres undefined)	i	/	/	/	/	/	/	/	/
c1ccc(Cc2nnc3sc(-c4cccs4)nn23)cc1	/	11*	0.075	-0.38	-0.71	3	20672*	1736	+
Cc1ccc(-c2csc(Nc3cccc(C)c3C)n2)cc1	i	/	/	/	/	/	/	/	/
CC(C)CC1(C)NC(=O)NC1=O (centres undefined)	i	3*	-0.45	0.16	0.0077	20	6352	1712	i
Cc1cc(C)nc(-n2nc(C)cc2NC(=O)CN2CCC(C)CC2)n1	/	5.3*	1.9	0.12	0.27	10	16268*	1592	+
CC(C)(C)n1nc2c(c1NC(=O)c1ccccc1[N+](=O)[O-])CSC2	i	/	/	/	/	/	/	/	/
CCOC(=O)N1CCN(C(=O)c2nc3ccccc3s2)CC1	i	/	0.062	-0.3	0.44	-12	/	/	/
CCC(=O)n1nc(-c2cccnc2)nc1NCc1ccc(OC)cc1	i	11*	0.026	0.4	-0.048	12	7416*	1672	i
Fc1cccc(-n2c(-c3ccco3)nc3nc4ccccc4nc32)c1	/	9.2*	-0.77	-0.43	0.087	21	16260*	1552	+
COc1ccc(/C=N/n2cnnc2SCCO)cc1OC	i	2.6*	-1.1	-0.051	0.01	8	14424*	1384	+
